Yeast fitness data for 167 variants are collected here from the RNAGym collection of RNA variant scans (doi:10.1126/science.aae0568).

Variants at the floor of the assay were thinned out.

To fix the notation:
B1: tRNA (parent)
chain: GUUCCGUUGGCGUAAUGGUAACGCGUCUCCCUCCUAAGGAGAAGACUGCGGGUUCGAGUCCCGUACGGAACG

The data set covers variants of B1. As to the kind of experiment: yeast fitness relative to wild type (ratio to wild type); higher = fitter; tRNA-Arg(CCU), competitive growth, 37 C, YPD. In short, it runs like this: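 Genotype frequency changes were the basis for Darwinian fitness relative to wild type. The frequencies came from 100-nucleotide paired-end sequencing of gene amplicons from the start population and each end population of pooled yeast strains with tRNA-Arg(CCU) gene variants at the native locus. Competition ran in YPD at 37°C for 24 hours in six replicates, genotypes needed ≥ 100 starting reads, and estimates < 0.5 were set to 0.5.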
As to C4U U8G A20G U47G A57G, the yeast fitness was ≤ 0.5.
For C5A C60G the value was 0.551.
As to C5A U8C C11U C31A A37U G67C, the yeast fitness is ≤ 0.5.
For C5A C11G A21U C62U, the yeast fitness was ≤ 0.5.
For C5A U7C C29U C66U the value was ≤ 0.5; for C5A U7A A21G, ≤ 0.5; for C4U G25A A57U U59A, ≤ 0.5.
For C5A C33U G67A the value was 0.593; for C5A U26G, 0.785.
As to C5A G10C G12A G23A, the yeast fitness is ≤ 0.5.
For the variant C4U U19C A36G G39A G67A, the yeast fitness was ≤ 0.5.
With C4U U16A A20U U35C G39C A42C C55G A70G, the yeast fitness was ≤ 0.5.
For C5G A15G the value was 0.819.
As to C4U G67U, the yeast fitness is 0.782.
For C5A C11G G51A the value was 0.538; for C5G A21G U32C C49G A65G, 0.553.
As to C5A U26A G56A A65G, the yeast fitness was found to be 0.565.
C5A U7G C29G C33U G44C A69C: the yeast fitness is ≤ 0.5.
On to C5A C11A C30U C31A G58A G67C, for which the yeast fitness was determined as 0.548.
For C5G A15U U35A the value was 0.696; for C5G A15U G63A, 0.551.
For C5A C11G C27U G41C the value was ≤ 0.5; for C5A C22A G50C G58A A69C, 0.607.
For C5A G12A G18A the value was ≤ 0.5; for C4U G18C C31U, ≤ 0.5; for C5A U19A C62A, ≤ 0.5.
C5A A43U U47C: the yeast fitness came to 0.543.
For C5A C30A C34U C46U the value was ≤ 0.5; for C5A C46A, 0.97.
For C5A C24G A36G A65U the value was ≤ 0.5; for C4U G56A, 0.934.
For C5G A20C C22U C24U C55U the value was ≤ 0.5; for C5A A37C C46U A65C, ≤ 0.5.
On to C5A C30U G68U, for which the yeast fitness stood at 0.567.
As to C5A C11U A21C, the yeast fitness was 0.654.
For C4U G12C C49G the value was 0.533; for C4U U7G C34G G51A, ≤ 0.5.
For C5A A14U U53A the value was ≤ 0.5; for C5A C24G A69C, ≤ 0.5; for C5A C24G A69U, 0.578.
In the case of C5A U59A C60U, the yeast fitness is ≤ 0.5.
With C5G A21G, the yeast fitness turned out to be 0.997.
Consider C5A U54A C55G A65C, for which the yeast fitness was ≤ 0.5.
For C4U U8C G17C C49A the value was ≤ 0.5.
For C5A U13G the value was 0.841; for C5A G17A A21C C33G A43U, ≤ 0.5; for C4U G23C C30G, ≤ 0.5.
For the variant C4U U8A G25C A43U C60G, the yeast fitness is ≤ 0.5.
For C5A G25C C66G the value was ≤ 0.5; for C4U U16G C66G, ≤ 0.5; for C4U U19A C30G A36C U47C, ≤ 0.5.
Turning to C5A A14U C31G G63A, the yeast fitness is ≤ 0.5.
For C5G A14U C49A A57G the value was 0.639.
On to C4U G23C A40U A42G G58C, for which the yeast fitness was ≤ 0.5.
With C4U U13A A14U C29U A37G U59C G68C, the yeast fitness is ≤ 0.5.
For C5A C31G A40G the value was 0.529; for C5A A20U, 0.781; for C5A C11U C34A A40U A42U C49A G50C A57C C66G, ≤ 0.5.
Take C5A G39C: the yeast fitness was found to be 0.673.
In the case of C5A A15C G39C, the yeast fitness is ≤ 0.5.
For C5A A14G C31U C34U C60G G63A the value was ≤ 0.5; for C5A U7C C49A A69C, ≤ 0.5.
Regarding C4U U28A A57C C61A, the yeast fitness was ≤ 0.5.
For C5A U7C G48C the value was ≤ 0.5; for C5A U7C C30A C31U, ≤ 0.5; for C5A C34A C46U A57G, ≤ 0.5.
For C5A C24G C29G A40C A43U U47A C60A the value was ≤ 0.5; for C4U G58C A69U, 0.785; for C5A A15C C29A A42C A45G G56C, ≤ 0.5.
Consider C4U G17A, for which the yeast fitness came out at 0.973.
C5A U19A G68C: the yeast fitness was determined as 0.539.
For C5A C27A the value was 0.936; for C5A A15C C29A G39A C60G A70G, ≤ 0.5; for C5A A14U A15C C24G U26A, 0.78.
For C5A A42G G51C the value was ≤ 0.5; for C5A A21G G67C, 0.933; for C5A A14U A21G G52A, 0.533.
As to C5G A14G A15G C30U A45G U64A, the yeast fitness was ≤ 0.5.
For C5G A15C G58A G67C the value was ≤ 0.5.
On to C5A G9A G25A A69U, for which the yeast fitness is ≤ 0.5.
For C5A U7C C34U C66U the value was ≤ 0.5; for C5G A14U G23C C33A, ≤ 0.5.
As for C5A G9A G41A U64A, the yeast fitness was ≤ 0.5.
For C5A U13C C29U G48C G52C A57C G58A the value was ≤ 0.5.
As to C4U U7A A37C, the yeast fitness was ≤ 0.5.
For C5G A20C A42U G44A C61G the value was ≤ 0.5; for C5A C27G A57C, ≤ 0.5; for C5A C11A, 0.592.
Regarding C5A G18C U35G A57C U64A, the yeast fitness is ≤ 0.5.
Take C5A U16C U59G: the yeast fitness is ≤ 0.5.
For C5A G17A A36G G67A A69U the value was ≤ 0.5; for C5A G67C, 1.03.
As to C5A C11G C30U A36C A42G C61G, the yeast fitness is ≤ 0.5.
Consider C5A C11G G41C C49U, for which the yeast fitness is ≤ 0.5.
With C5A G17C A42C A57C, the yeast fitness is ≤ 0.5.
Regarding C5A A36C A69C, the yeast fitness is 0.539.
For the variant C5A A21U, the yeast fitness was 0.621.
For C5A U16C A45G G50A the value was ≤ 0.5; for C5G A14C C34G, ≤ 0.5; for C5A A40C, 0.727.
For C5A C30U the value was 0.693; for C4U U26G C62G, ≤ 0.5.
Consider C5G A15G U16A A20G U28A C30A C33A A36U U47C A69C, for which the yeast fitness was ≤ 0.5.
In the case of C5A G10C C24G, the yeast fitness is ≤ 0.5.
For C5A G12A C33U the value was ≤ 0.5; for C4U U35C A45G C49G G56A A65C, ≤ 0.5.
For C5A C60U C61G the value was ≤ 0.5.
For C5G A20U G56A the value was 0.572.
Turning to C4U U32A G50A G67A, the yeast fitness was ≤ 0.5.
For C5A U8G C27U A45G U53C the value was ≤ 0.5; for C5A U13A U35A U59C, 0.661; for C5A C29U A57G U59C, ≤ 0.5.
For C5G A20C C33U C62G the value was ≤ 0.5.
Turning to C5G A21C U54A A57G, the yeast fitness was ≤ 0.5.
For C4U G41A the value was 1.02; for C4U U64C, 0.962; for C5A C11U G44C C49U, 0.53.
For C4U G17A U19G A21G A43G the value was 0.554; for C5A A14U G50A A57U A70G, ≤ 0.5.
For C5G A15C U32C C46U U53G the value was ≤ 0.5; for C4U G23C G51A A69G, 0.586.
Take C5G A21C C61A: the yeast fitness is ≤ 0.5.
With C4U U7A, the yeast fitness was 0.743.
On to C5A A40G C49G, for which the yeast fitness was determined as 0.569.
Turning to C5G A14U A21G G23A C31U G63C U64A C66G, the yeast fitness was ≤ 0.5.
For C5A C30A A43U A57G the value was ≤ 0.5; for C5A C22G C31G, ≤ 0.5; for C5A U32C A36G, 0.53.
Turning to C5A A40G C62U, the yeast fitness is ≤ 0.5.
Turning to C5A U8C U13C A40G C62U, the yeast fitness was ≤ 0.5.
For C4U U16A C61U, the yeast fitness is 0.708.
For C5A A20U C29A the value was ≤ 0.5.
As to C5A C11G A40G G67C A69U, the yeast fitness was ≤ 0.5.
With C5G A20G A65U, the yeast fitness came out at 0.652.
For C4U G12A U19C U26A the value was ≤ 0.5; for C5A A14U A21C C61U, ≤ 0.5.
For C5A G48C G67C the value was 0.591; for C5G A15C C22A G63A A65G, ≤ 0.5; for C4U G23C A36C C66U, ≤ 0.5.
In the case of C5A U16C A21C C33U A40G U54G C62G, the yeast fitness stood at 0.577.
For C5A G6C G10A A42C the value was ≤ 0.5; for C5A G17A G25A G48C, ≤ 0.5; for C5A A20C C29U C34A C46A G50A A57U C66U, ≤ 0.5.
For C4U G12A C62U the value was 0.73; for C4U G12A A20G C22U, 0.532.
For C5G A15U A69U the value was 0.698.
In the case of C5G A20U G25A C31U G41A C55G, the yeast fitness is ≤ 0.5.
For C5A A20C U64A G67A the value was ≤ 0.5.
For C5A C11A C24U U26C C29U C31G A42G the value was ≤ 0.5.
In the case of C5A G12C, the yeast fitness amounted to 0.746.
For C5G A14G G17A U32C G56C A69U the value was ≤ 0.5; for C5A G12A G18A A65U, ≤ 0.5.
For C5A A14G C29G C55U A70U the value was ≤ 0.5; for C5A C33G C34A A40C C55U A65C, ≤ 0.5.
For C4U G18A G23C C24G C46G U64G the value was ≤ 0.5; for C5A G48A, 0.871; for C5G A14U A20U G41A A57G, ≤ 0.5.
Consider C5A G58C C60A A70C, for which the yeast fitness was ≤ 0.5.
For C5A G25C G56C the value was ≤ 0.5; for C5A A15C C29U C46U U53A, 0.52; for C5G A20C C29G G38C, 0.529.
For C5A G18C C46U the value was 0.557; for C4U G10A U28A, ≤ 0.5.
For C5A C11G G51A C61U the value was ≤ 0.5; for C4U U54C, 0.921; for C5A C29A C34G G68C, ≤ 0.5.
For C5A G52A G58C, the yeast fitness is ≤ 0.5.
